A short description of assay [1]: HUVEC growth inhibition – cell-based, human, primary screen (AID 575;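 active = viability at or below 30% in both replicate assays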;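 also: 100% = median of untreated cell wells with 0.1% DMSO on each plate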). Conditions: HUVEC proliferation, CellTiter-Glo luminescence, 72 h; at 10 µM; stronger effect = lower value. The gist of the method:
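Assay system: primary human umbilical vein endothelial cells / Buffer or medium: endothelial basal medium with 2% FBS plus growth supplements / Compound dosing: one dose, 10 µM final, 0.1% DMSO / Timing: 72 h treatment at 37 °C / Signal: CTG luminescence / Benchmarks: 32 DMSO-only cell-control wells (high), 32 MePR drug-control wells (low) per plate / Plate: collagen-coated 384-well format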
On the technique in general: In ATP-based viability assays light output follows the ATP content of the culture.

Assay [2] can be described thus: H69AR cell proliferation blockers – human, duplicate replicates, primary screen (AID 580;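 active = viability at or under a set limit in both replicates, limit being median viability minus 3 SD, cut at about 48% in these data, passing the limit was not always enough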;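 also: 100% = mean luminescence of untreated wells and 0% = no signal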). The note with it: H69AR lung tumor cells viability, ATP luminescence, 72 h; at 10 µM; stronger effect = lower value.
Assay [3] is described as follows: MRP1 drug-resistance reversers in H69AR cells – cell-based, doxorubicin co-treatment, pilot screen (AID 601;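 active = viability loss from added drug above about 55%, and viability with drug at most 40%, in both replicates, limit read from the data, passing the limit was not always enough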). Conditions: CellTiter-Glo, 72 h, at 10 µM; for differential viability (reversal): stronger effect = higher value.
The nature of assay [4]: yeast transport mutant growth inhibition pilot in 384-well plates, post-Golgi transport modulator project (AID 636; in the data active = inhibition above about 31%). The note with it: absorbance 615 nm, about 18 h, stronger effect = higher value.
The nature of assay [5]: growth suppression of yeast trafficking mutant, preliminary HTS, modulators of trafficking downstream of Golgi apparatus project, 1536-format plate, OD 615 nm (AID 637). Conditions: yeast transport mutant growth, absorbance 615 nm, 18 h; stronger effect = higher value.
The mark [6] stands for this setting: H69AR cells + 2 uM doxorubicin, measured here: viability with 2 uM doxorubicin, stronger effect = lower value.
Where [7] appears, read: H69AR cells, compound alone cytotoxicity.

Our source for the viability, differential viability (reversal) and inhibition values is PubChem BioAssay.

Calls of active or inactive are those of the source. Rule as the data show it, unless noted: active = inhibition above about 30%; inactive = the rest.

Usually viability stands for a read-out of living cells in per cent, often relative to untreated cells. By inhibition is commonly meant the drop in the measured response relative to a control, in per cent.

`Cc1onc(-c2c(Cl)cccc2Cl)c1C(=O)NCCN1CCOCC1`: the viability in assay [1] is 94.9% (inactive); in assay [2], 89.9% (inactive); in assay [3] (setting [6]) it was 98.7%; in assay [3] (setting [7]), 89.9%. Besides, the differential viability (reversal) in assay [3] (H69AR cells + 2 uM doxorubicin) was -8.8% (inactive). Also, the results for the inhibition in assay [4] and in assay [5] were -3.03% (inactive) and 1.43% (inactive), respectively.

With `COC(=O)c1ccc(CN(c2ccccc2OC)S(=O)(=O)c2cccs2)o1`, the viability was 98.8% (inactive) in assay [1], 86.2% (inactive) in assay [2], 102% in assay [3] (setting [6]) and 86.2% in assay [3] (setting [7]). Besides, the differential viability (reversal) in assay [3] (H69AR cells + 2 uM doxorubicin) was -15.4% (inactive). The inhibition is -6.88% (inactive) in assay [4] and -7.14% (inactive) in assay [5].

On to `COc1ccc(C(=O)Nc2ccc(S(=O)(=O)Nc3nccnc3OC)cc2)cc1OC`, for which the viability in assay [1] is 97.4% (inactive); in assay [2], 99.6% (inactive); in assay [3] (setting [6]) it was 88.6%; in assay [3] (setting [7]), 99.6%. Also, the differential viability (reversal) in assay [3] (H69AR cells + 2 uM doxorubicin) is 11% (inactive). Also, the values for the inhibition in assay [4] and in assay [5] were 1.69% (inactive) and 4.6% (inactive), respectively.

With `CC(=O)NCC(=O)OC(C)C(=O)Nc1ccc(C(C)=O)cc1` (stereo not given), the viability in assay [1] was 97.1% (inactive); in assay [2], 95.2% (inactive); in assay [3] (setting [6]), 97.3%; in assay [3] (setting [7]), 95.2%. Moreover, in assay [3] (H69AR cells + 2 uM doxorubicin), the differential viability (reversal) is -2.15% (inactive). Further, the inhibition in assay [4] was -6.75% (inactive); in assay [5], -5.4% (inactive).

As for `Cn1cccc1C(=O)NC(=O)CSc1nnc(C2CC2)n1-c1ccccc1`, the viability was 102% (inactive) in assay [1], 85.7% (inactive) in assay [2], 93% in assay [3] (setting [6]) and 85.7% in assay [3] (setting [7]). The differential viability (reversal) in assay [3] (H69AR cells + 2 uM doxorubicin) is -7.28% (inactive). Further, the inhibition is -1.17% (inactive) in assay [4] and -0.63% (inactive) in assay [5].

In the case of `COc1nc2ccc(C)cc2cc1-c1noc(-c2cccnc2)n1`, the viability in assay [1] is 103% (inactive); in assay [2], 104% (inactive); in assay [3] (setting [6]), 91.9%; in assay [3] (setting [7]) it was 104%. Besides, in assay [3] (H69AR cells + 2 uM doxorubicin), the differential viability (reversal) is 11.8% (inactive). Also, the values for the inhibition in assay [4] and in assay [5] were -2.37% (inactive) and -2.54% (inactive), respectively.

Consider `Nc1nnc(SCC(=O)N2CCN(c3ccccc3)CC2)n1-c1ccccc1`, for which the viability in assay [1] was 80.6% (inactive); in assay [2], 90% (inactive); in assay [3] (setting [6]), 82.1%; in assay [3] (setting [7]), 90%. Also, in assay [3] (H69AR cells + 2 uM doxorubicin), the differential viability (reversal) was 7.97% (inactive). In addition, the inhibition in assay [4] was -0.78% (inactive); in assay [5], 2.06% (inactive).

For `O=C(CCCn1c(=O)c2sccc2n(Cc2ccc(F)cc2)c1=O)NCc1ccco1`, the viability is 51.1% (inactive) in assay [1], 27.4% (active) in assay [2], 79.4% in assay [3] (setting [6]) and 27.4% in assay [3] (setting [7]). For the same compound, the differential viability (reversal) in assay [3] (H69AR cells + 2 uM doxorubicin) was -52% (inactive). The values for the inhibition in assay [4] and in assay [5] were -0.39% (inactive) and -4.44% (inactive), respectively.

Take `Cc1ccc(SCCC(=O)N(C)C)cc1`: the viability in assay [1] was 105% (inactive); in assay [2], 103% (inactive); in assay [3] (setting [6]), 84.6%; in assay [3] (setting [7]) it was 103%. Besides, the differential viability (reversal) in assay [3] (H69AR cells + 2 uM doxorubicin) was 18.3% (inactive). Moreover, the inhibition in assay [4] is -2.89% (inactive); in assay [5] it was 0% (inactive).

For `O=C(CSc1nc(-c2ccc(F)cc2)cs1)N1CCOCC1`, the viability in assay [1] is 122% (inactive); in assay [2], 94.4% (inactive); in assay [3] (setting [6]), 75.2%; in assay [3] (setting [7]), 94.4%. Further, the differential viability (reversal) in assay [3] (H69AR cells + 2 uM doxorubicin) is 19.2% (inactive). For the same compound, the inhibition in assay [4] is -0.92% (inactive); in assay [5], 6.67% (inactive).

With `CCOC(=O)C1CCCn2c1nc1sc3c(c1c2=O)CCCC3` (stereo not given), the viability was 86.1% (inactive) in assay [1], 89.1% (inactive) in assay [2], 98.3% in assay [3] (setting [6]) and 89.1% in assay [3] (setting [7]). Further, in assay [3] (H69AR cells + 2 uM doxorubicin), the differential viability (reversal) was -9.13% (inactive). Moreover, the values for the inhibition in assay [4] and in assay [5] were 0.27% (inactive) and -4.6% (inactive), respectively.

Regarding `O=C(O)c1cnn2c1NC(c1ccc(F)cc1)CC2C(F)(F)F` (stereo not given), the viability was 90.8% (inactive) in assay [1], 97.6% (inactive) in assay [2], 88.3% in assay [3] (setting [6]) and 97.6% in assay [3] (setting [7]). In addition, the differential viability (reversal) in assay [3] (H69AR cells + 2 uM doxorubicin) was 9.29% (inactive). For the same compound, the results for the inhibition in assay [4] and in assay [5] were -6.32% (inactive) and 4.92% (inactive), respectively.

In the case of `CCOC(=O)C1CCCN(C(=O)CNS(=O)(=O)c2ccc(Br)s2)C1` (stereo not given), the viability was 108% (inactive) in assay [1], 95.7% (inactive) in assay [2], 78% in assay [3] (setting [6]) and 95.7% in assay [3] (setting [7]). The differential viability (reversal) in assay [3] (H69AR cells + 2 uM doxorubicin) is 17.7% (inactive). Also, the inhibition in assay [4] is -6.71% (inactive); in assay [5] it was 4.13% (inactive).

Take `CCOc1ccccc1N1CCN(S(=O)(=O)c2cccc3nsnc23)CC1`: the viability in assay [1] is 84.1% (inactive); in assay [2] it was 86.1% (inactive); in assay [3] (setting [6]) it was 81.4%; in assay [3] (setting [7]), 86.1%. Further, in assay [3] (H69AR cells + 2 uM doxorubicin), the differential viability (reversal) is 4.72% (inactive). Further, the inhibition was 0.26% (inactive) in assay [4] and 10.9% (inactive) in assay [5].

As to `CC(=O)c1cc(-c2ccccc2)n(CC(=O)N2CCN(C3CCCC3)CC2)c1C`, the viability in assay [1] is 98.7% (inactive); in assay [2], 80.5% (inactive); in assay [3] (setting [6]) it was 80.6%; in assay [3] (setting [7]), 80.5%. Also, the differential viability (reversal) in assay [3] (H69AR cells + 2 uM doxorubicin) is -0.095% (inactive). The values for the inhibition in assay [4] and in assay [5] were -5.58% (inactive) and 0.95% (inactive), respectively.

Consider `COc1ccccc1NC1=NC2(CCCC2)N=C(N)N1`, for which the viability in assay [1] is 91.3% (inactive); in assay [2], 99.7% (inactive); in assay [3] (setting [6]), 90.9%; in assay [3] (setting [7]), 99.7%. Moreover, in assay [3] (H69AR cells + 2 uM doxorubicin), the differential viability (reversal) was 8.79% (inactive). In addition, the inhibition was -2.6% (inactive) in assay [4] and 3.02% (inactive) in assay [5].

As for `COc1cccc(CC(NC(C)=O)C(=O)NC2CCN(c3c4c(nc5ncnn35)CCC4)CC2)c1` (stereo not given), the viability in assay [1] is 90.4% (inactive); in assay [2], 96.1% (inactive); in assay [3] (setting [6]) it was 87.9%; in assay [3] (setting [7]), 96.1%. The differential viability (reversal) in assay [3] (H69AR cells + 2 uM doxorubicin) is 8.17% (inactive). Further, the inhibition in assay [4] was -6.18% (inactive); in assay [5], 3.17% (inactive).

Turning to `Cc1cc(=O)oc2c(CN3CCN(C)CC3)c(O)c(Cl)cc12`, the viability in assay [1] is 101% (inactive); in assay [2], 90.7% (inactive); in assay [3] (setting [6]), 84.5%; in assay [3] (setting [7]), 90.7%. In assay [3] (H69AR cells + 2 uM doxorubicin), the differential viability (reversal) was 6.16% (inactive). The inhibition in assay [4] was -6.05% (inactive); in assay [5] it was -0.95% (inactive).

As for `COc1ccccc1CC(=O)NCc1ccc2c(c1)OCO2`, the viability in assay [1] was 106% (inactive); in assay [2] it was 93.5% (inactive); in assay [3] (setting [6]), 84.3%; in assay [3] (setting [7]), 93.5%. Moreover, the differential viability (reversal) in assay [3] (H69AR cells + 2 uM doxorubicin) was 9.18% (inactive). For the same compound, the inhibition is -7.2% (inactive) in assay [4] and 6.19% (inactive) in assay [5].

Turning to `O=C(Cc1c[nH]c2ccccc12)N1CCc2ccccc21`, the viability is 88.9% (inactive) in assay [1], 80.7% (inactive) in assay [2], 67.5% in assay [3] (setting [6]) and 80.7% in assay [3] (setting [7]). In assay [3] (H69AR cells + 2 uM doxorubicin), the differential viability (reversal) is 13.1% (inactive). The inhibition in assay [4] is -2.99% (inactive); in assay [5] it was -2.86% (inactive).
